Test results reported in ChEMBL document CHEMBL1153616, “Synthesis and antiviral activity of new pyrazole and thiazole derivatives” (Eur J Med Chem, 2009).
Values after ≈ are worked out from the molar mass of the structure shown.

Columns and labels:
[1] = Cytotoxicity against HEL cells assessed as minimum cytotoxic concentration required to cause microscopically detectable alteration in normal cell morphology; type: cell-based; conditions: human
In short: (§1)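 Run in parallel with antiviral assays on uninfected cell cultures; test compounds from 10 mg/ml DMSO stocks in serial dilution. Value is minimum cytotoxic concentration (MCC) producing microscopically detectable alteration of normal cell morphology.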

Human alphaherpesvirus 2 = experiment: Antiviral activity against HSV2 G infected in human HEL cells assessed as inhibition of virus-induced cytopathicity after 3 days; type: functional, organism-based; conditions: Human alphaherpesvirus 2, strain G, 72 h
In short: (§2)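 Confluent cell monolayers infected with 100 CCID50 virus; after 2 h adsorption at 37 °C, virus removed and serial compound dilutions added (DMSO stocks 10 mg/ml). Incubated 37 °C for 3 days until complete CPE in untreated virus control. EC50 = concentration protecting 50% of infected cells from viral cytopathogenicity; ">" marks highest concentration tested.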

Vaccinia virus = experiment: Antiviral activity against Vaccinia virus infected in human HEL cells assessed as inhibition of virus-induced cytopathicity after 3 days; type: functional, organism-based; conditions: Orthopoxvirus vaccinia, 72 h
[2] = system: Vesicular stomatitis virus; experiment: Antiviral activity against Vesicular stomatitis virus infected in human HEL cells assessed as inhibition of virus-induced cytopathicity after 3 days; type: functional, organism-based; conditions: 72 h
Human alphaherpesvirus 1 [3] = experiment: Antiviral activity against thymidine kinase-deficient ACV-resistant HSV1 KOS infected in human HEL cells assessed as inhibition of virus-induced cytopathicity after 3 days; type: functional, organism-based; conditions: Human alphaherpesvirus 1, KOS, 72 h
[4] = Cytotoxicity against human HeLa cells assessed as minimum cytotoxic concentration required to cause microscopically detectable alteration in normal cell morphology; type: cell-based; in short: as §1
[5] = system: Vesicular stomatitis virus; experiment: Antiviral activity against Vesicular stomatitis virus infected in human HeLa cells assessed as inhibition of virus-induced cytopathicity after 3 days; type: functional, organism-based; conditions: 72 h
Human alphaherpesvirus 1 [6] = experiment: Antiviral activity against HSV1 KOS infected in human HEL cells assessed as inhibition of virus-induced cytopathicity after 3 days; type: functional, organism-based; conditions: Human alphaherpesvirus 1, KOS, 72 h
Coxsackievirus B4 [7] = experiment: Antiviral activity against Coxsackievirus B4 infected in human HeLa cells assessed as inhibition of virus-induced cytopathicity after 3 days; type: functional, organism-based; conditions: Enterovirus B, 72 h
In short: (§3)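 Confluent cell monolayers infected with 100 CCID50 virus; after 2 h adsorption at 37 °C, virus removed and serial compound dilutions added (DMSO stocks 10 mg/ml). Incubated 37 °C for 3 days until complete CPE in untreated virus control.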

[8] = system: Respiratory syncytial virus; experiment: Antiviral activity against RSV infected in human HeLa cells assessed as inhibition of virus-induced cytopathicity after 3 days; type: functional, organism-based; conditions: 72 h; in short: as §2
[9] = Cytotoxicity against african green monkey Vero cells assessed as minimum cytotoxic concentration required to cause microscopically detectable alteration in normal cell morphology; type: cell-based; conditions: chlorocebus sabaeus; in short: as §1
Human respirovirus 3 = experiment: Antiviral activity against Parainfluenza virus type 3 infected in african green monkey Vero cells assessed as inhibition of virus-induced cytopathicity after 3 days; type: functional, organism-based; conditions: Human respirovirus 3, Vero, 72 h; in short: as §2
[10] = system: Mammalian orthoreovirus 1; experiment: Antiviral activity against Reovirus 1 infected in african green monkey Vero cells assessed as inhibition of virus-induced cytopathicity after 3 days; type: functional, organism-based; conditions: Mammalian orthoreovirus 1, Vero, 72 h; in short: as §2
Sindbis virus = experiment: Antiviral activity against Sindbis virus infected in african green monkey Vero cells assessed as inhibition of virus-induced cytopathicity after 3 days postinfection; type: functional, organism-based; conditions: 72 h; in short: as §2
Coxsackievirus B4 [11] = experiment: Antiviral activity against Coxsackievirus B4 infected in african green monkey Vero cells assessed as inhibition of virus-induced cytopathicity after 3 days; type: functional, organism-based; conditions: Enterovirus B, 72 h; in short: as §2
Punta Toro virus = experiment: Antiviral activity against Punta Toro virus infected in african green monkey Vero cells assessed as inhibition of virus-induced cytopathicity after 3 days; type: functional, organism-based; conditions: 72 h; in short: as §3

Compound	MCC [1]	EC50 (Human alphaherpesvirus 2)	EC50 (Vaccinia virus)	EC50 [2]	EC50 (Human alphaherpesvirus 1 [3])	MCC [4]	EC50 [5]	EC50 (Human alphaherpesvirus 1 [6])	EC50 (Coxsackievirus B4 [7])	EC50 [8]	MCC [9]	EC50 (Human respirovirus 3)	EC50 [10]	EC50 (Sindbis virus)	EC50 (Coxsackievirus B4 [11])	EC50 (Punta Toro virus)
CC(=O)N1N=C(c2ccccc2)CC1c1ccc(OCc2ccccc2)cc1 (stereo unspecified)	100 µg/mL	> 20 µg/mL	> 20 µg/mL	> 20 µg/mL	> 20 µg/mL	> 100 µg/mL	> 100 µg/mL	> 20 µg/mL	> 100 µg/mL	> 100 µg/mL	100 µg/mL	> 20 µg/mL	> 20 µg/mL	> 20 µg/mL	> 20 µg/mL	> 20 µg/mL
Nc1ncnc2c1ncn2C[C@H](O)CO [(S)-DHPA]	–	–	–	–	–	> 250 µg/mL	> 250 µg/mL	–	> 250 µg/mL	> 250 µg/mL	> 250 µg/mL	> 250 µg/mL	> 250 µg/mL	> 250 µg/mL	> 250 µg/mL	> 250 µg/mL
O=C1CSC(N2N=C(c3ccccc3)CC2c2ccc(OCc3ccccc3)cc2)=N1 (stereo unspecified)	100 µg/mL	> 20 µg/mL	> 20 µg/mL	> 20 µg/mL	> 20 µg/mL	100 µg/mL	> 20 µg/mL	> 20 µg/mL	> 20 µg/mL	> 20 µg/mL	100 µg/mL	> 20 µg/mL	> 20 µg/mL	> 20 µg/mL	> 20 µg/mL	> 20 µg/mL
O=C1CSC(N2N=C(c3ccc(Cl)cc3)CC2c2ccc(OCc3ccccc3)cc2)=N1 (stereo unspecified)	100 µg/mL	> 20 µg/mL	> 20 µg/mL	> 20 µg/mL	> 20 µg/mL	100 µg/mL	> 20 µg/mL	> 20 µg/mL	> 20 µg/mL	> 20 µg/mL	100 µg/mL	> 20 µg/mL	> 20 µg/mL	> 20 µg/mL	> 20 µg/mL	> 20 µg/mL
NC(=S)N1N=C(c2ccccc2)CC1c1ccc(OCc2ccccc2)cc1 (stereo unspecified)	100 µg/mL	> 20 µg/mL	> 20 µg/mL	> 20 µg/mL	> 20 µg/mL	≥ 20 µg/mL	> 20 µg/mL	> 20 µg/mL	> 20 µg/mL	> 20 µg/mL	100 µg/mL	> 20 µg/mL	> 20 µg/mL	> 20 µg/mL	> 20 µg/mL	> 20 µg/mL
Nc1ccn(C[C@@H](CO)OCP(=O)(O)O)c(=O)n1.O.O [CIDOFOVIR]	> 250 µg/mL	5 µg/mL	10 µg/mL	> 250 µg/mL	5 µg/mL	–	–	3 µg/mL	–	–	–	–	–	–	–	–
Cc1ccc(-c2csc(N3N=C(c4ccc(Br)cc4)CC3c3ccc(OCc4ccccc4)cc3)n2)cc1 (stereo unspecified)	100 µg/mL	> 20 µg/mL	> 20 µg/mL	> 20 µg/mL	> 20 µg/mL	> 100 µg/mL	> 100 µg/mL	> 20 µg/mL	> 100 µg/mL	> 100 µg/mL	100 µg/mL	> 20 µg/mL	> 20 µg/mL	> 20 µg/mL	> 20 µg/mL	> 20 µg/mL
Clc1ccc(-c2csc(N3N=C(c4ccc(Br)cc4)CC3c3ccc(OCc4ccccc4)cc3)n2)cc1 (stereo unspecified)	> 100 µg/mL	> 100 µg/mL	> 100 µg/mL	> 100 µg/mL	> 100 µg/mL	> 100 µg/mL	> 100 µg/mL	> 100 µg/mL	> 100 µg/mL	> 100 µg/mL	> 100 µg/mL	> 100 µg/mL	> 100 µg/mL	> 100 µg/mL	> 100 µg/mL	> 100 µg/mL
Clc1ccc(-c2csc(N3N=C(c4ccccc4)CC3c3ccc(OCc4ccccc4)cc3)n2)cc1 (stereo unspecified)	100 µg/mL	> 20 µg/mL	> 20 µg/mL	> 20 µg/mL	> 20 µg/mL	100 µg/mL	> 20 µg/mL	> 20 µg/mL	> 20 µg/mL	> 20 µg/mL	100 µg/mL	> 20 µg/mL	> 20 µg/mL	> 20 µg/mL	> 20 µg/mL	> 20 µg/mL
Cc1ccc(-c2csc(N3N=C(c4ccc(Cl)cc4)CC3c3ccc(OCc4ccccc4)cc3)n2)cc1 (stereo unspecified)	100 µg/mL	> 20 µg/mL	> 20 µg/mL	> 20 µg/mL	> 20 µg/mL	> 100 µg/mL	> 100 µg/mL	> 20 µg/mL	> 100 µg/mL	> 100 µg/mL	100 µg/mL	> 20 µg/mL	> 20 µg/mL	> 20 µg/mL	> 20 µg/mL	> 20 µg/mL
Nc1nc2c(ncn2COC(CO)CO)c(=O)[nH]1 [GANCICLOVIR]	> 100 µg/mL	0.08 µg/mL (≈ 0.313 µM)	> 100 µg/mL	> 100 µg/mL	6 µg/mL (≈ 23.5 µM)	–	–	0.08 µg/mL (≈ 0.313 µM)	–	–	–	–	–	–	–	–
Cc1ccc(C2=NN(c3nc(-c4ccc(C)cc4)cs3)C(c3ccc(OCc4ccccc4)cc3)C2)cc1 (stereo unspecified)	100 µg/mL	> 20 µg/mL	> 20 µg/mL	> 20 µg/mL	> 20 µg/mL	> 100 µg/mL	> 100 µg/mL	> 20 µg/mL	> 100 µg/mL	> 100 µg/mL	> 100 µg/mL	> 100 µg/mL	> 100 µg/mL	> 100 µg/mL	> 100 µg/mL	> 100 µg/mL
O=C1CSC(N2N=C(c3ccc(Br)cc3)CC2c2ccc(OCc3ccccc3)cc2)=N1 (stereo unspecified)	100 µg/mL	> 20 µg/mL	> 20 µg/mL	> 20 µg/mL	> 20 µg/mL	> 100 µg/mL	> 100 µg/mL	> 20 µg/mL	> 100 µg/mL	> 100 µg/mL	100 µg/mL	> 20 µg/mL	> 20 µg/mL	> 20 µg/mL	> 20 µg/mL	> 20 µg/mL
O=c1[nH]c(=O)n([C@H]2C[C@H](O)[C@@H](CO)O2)cc1/C=C/Br [BRIVUDINE]	> 250 µg/mL	126 µg/mL (≈ 378 µM)	10 µg/mL (≈ 30 µM)	> 250 µg/mL	> 250 µg/mL	–	–	0.08 µg/mL (≈ 0.24 µM)	–	–	–	–	–	–	–	–
NC(=S)N1N=C(c2ccc(Cl)cc2)CC1c1ccc(OCc2ccccc2)cc1 (stereo unspecified)	> 100 µg/mL	> 100 µg/mL	> 100 µg/mL	> 100 µg/mL	> 100 µg/mL	> 100 µg/mL	> 100 µg/mL	> 100 µg/mL	> 100 µg/mL	> 100 µg/mL	> 100 µg/mL	> 100 µg/mL	> 100 µg/mL	> 100 µg/mL	> 100 µg/mL	> 100 µg/mL
NC(=S)N1N=C(c2ccc(Br)cc2)CC1c1ccc(OCc2ccccc2)cc1 (stereo unspecified)	100 µg/mL	> 20 µg/mL	> 20 µg/mL	> 20 µg/mL	> 20 µg/mL	100 µg/mL	> 20 µg/mL	> 20 µg/mL	> 20 µg/mL	> 20 µg/mL	100 µg/mL	> 20 µg/mL	> 20 µg/mL	> 20 µg/mL	> 20 µg/mL	> 20 µg/mL
Cc1ccc(C2=NN(c3nc(-c4ccc(Cl)cc4)cs3)C(c3ccc(OCc4ccccc4)cc3)C2)cc1 (stereo unspecified)	100 µg/mL	> 20 µg/mL	> 20 µg/mL	> 20 µg/mL	> 20 µg/mL	100 µg/mL	> 20 µg/mL	> 20 µg/mL	> 20 µg/mL	> 20 µg/mL	100 µg/mL	> 20 µg/mL	> 20 µg/mL	> 20 µg/mL	> 20 µg/mL	> 20 µg/mL
Cc1ccc(-c2csc(N3N=C(c4ccccc4)CC3c3ccc(OCc4ccccc4)cc3)n2)cc1 (stereo unspecified)	> 100 µg/mL	> 100 µg/mL	> 100 µg/mL	> 100 µg/mL	> 100 µg/mL	> 100 µg/mL	> 100 µg/mL	> 100 µg/mL	> 100 µg/mL	> 100 µg/mL	100 µg/mL	> 20 µg/mL	> 20 µg/mL	> 20 µg/mL	> 20 µg/mL	> 20 µg/mL
NC(=O)c1ncn([C@@H]2O[C@H](CO)[C@@H](O)[C@H]2O)n1 [RIBAVIRIN]	> 250 µg/mL	> 250 µg/mL	146 µg/mL (≈ 598 µM)	> 250 µg/mL	> 250 µg/mL	> 250 µg/mL	29 µg/mL (≈ 119 µM)	> 250 µg/mL	–	10 µg/mL (≈ 40.9 µM)	> 250 µg/mL	45 µg/mL (≈ 184 µM)	> 250 µg/mL	> 250 µg/mL	> 250 µg/mL	–
